Rtt109 Vps75 – blocks Candida albicans Rtt109/Vps75 acetyltransferase activity; purified Rtt109/Vps75, ThioGlo CoA-SH fluorescence, 4 h; 330,000 tested, 0.16% active; Q5AAJ8; inhibition, % at 34.9 µM;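 active means inhibition of at least 50% in every replicate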
SR-BI DiI inh – mouse SR-BI HDL lipid transfer inhibition | Q61009 | AID 488896 | ldlA[mSR-BI] CHO cells, DiI-HDL uptake fluorescence, 3 h | inhibition, % at 12.5 µM | 320,000 tested, 0.96% active;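 active means mean replicate inhibition of at least 70% and a set share of replicates each scoring 70 or more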;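 further: 0% = median of neutral control wells and 100% = median of positive control wells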
Target sequence (Q61009 whole entry, looked up): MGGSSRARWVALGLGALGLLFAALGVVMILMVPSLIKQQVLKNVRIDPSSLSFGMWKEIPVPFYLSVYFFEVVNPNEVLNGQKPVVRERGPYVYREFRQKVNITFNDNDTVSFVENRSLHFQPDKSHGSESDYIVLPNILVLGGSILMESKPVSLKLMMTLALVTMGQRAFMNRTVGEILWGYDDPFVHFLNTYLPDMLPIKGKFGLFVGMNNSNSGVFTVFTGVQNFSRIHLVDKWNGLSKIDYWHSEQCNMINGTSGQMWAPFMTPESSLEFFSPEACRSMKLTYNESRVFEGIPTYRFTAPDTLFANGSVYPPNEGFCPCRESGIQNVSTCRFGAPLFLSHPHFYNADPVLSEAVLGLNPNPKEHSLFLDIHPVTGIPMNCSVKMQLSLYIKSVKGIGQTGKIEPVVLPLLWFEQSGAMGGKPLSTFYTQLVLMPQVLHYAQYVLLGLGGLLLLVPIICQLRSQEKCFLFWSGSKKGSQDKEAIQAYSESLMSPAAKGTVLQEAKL
HIV Env fusion – inhibitors of HIV Env-mediated cell fusion; inhibition, % at 12.3 µM; HeLa-JRFL Env/CEM21 cell fusion, luciferase; 360,000 tested, 1.1% active;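 active means mean replicate inhibition score of at least 50 and every replicate individually at or above 50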;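 further: 0% = plate neutral controls and 100% = maraviroc near 300 nM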
SR-BI uptake up – SR-BI HDL lipid transfer activation. CHO ldlA[mSR-BI] cells, DiI-HDL uptake fluorescence, 3 h; 100 = double the neutral-control signal. activation, % at 12.5 µM. 320,000 tested, 0.096% active. AID 504775;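 active means mean replicate activation of at least 60% and every replicate at or above 60%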;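 further: 0% = median plate neutral-control signal and 100% = twice that signal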
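Material – SR-BI-overexpressing, LDLR-lacking CHO cells · Medium – BSA-supplemented, HEPES-buffered Ham's F12, pH 7.4 · Doses – single concentration · Times – compound with DiI-HDL co-incubation, 3 h at 37 °C · Measured by – bottom-read fluorescence, 550/595 nm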
N-glyco inh – blocks N-linked glycosylation in D54 reporter cells. reporter increase, % at 12.5 µM. D54 ERlucT glycosylation luciferase reporter, 24 h; percent of 100 nM tunicamycin response. 360,000 tested, 0.23% active;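 active means mean luciferase reporter signal, scaled so untreated is 0 and the glycosylation-blocking control 100, at or above a set limit in every replicate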;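 further: luciferase carries N-glycosylation sites so blocking glycosylation raises the light; 0% = median of neutral control wells and 100% = median of 100 nM tunicamycin wells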
PglD DTNB – blocks C. jejuni PglD acetyltransferase activity. purified PglD enzyme, DTNB colorimetric CoA detection. inhibition, % at 12.5 µM. 360,000 tested, 0.098% active. AID 602405; in the data active means inhibition above about 16%, passing the limit was not always enough
Active calls of the source: *; [ ] = dose if it differs, or a comment. This is a sample that favours compounds with a hit; in the whole collection about 1.9% have one here.

What do the screens show for `C[C@H]1CCCCO[C@@H](CN(C)Cc2ccc3c(c2)OCO3)[C@@H](C)CN([C@@H](C)CO)C(=O)c2cc(NC(=O)Nc3ccc4c(c3)OCO4)ccc2O1`?
HIV Env fusion: 84*[16.7 µM]; PglD DTNB: 4

How did CC(=O)Oc1ccc(C(=O)Nc2cccc(NC(=O)c3ccco3)c2)cc1 do in these assays?
Rtt109 Vps75: -1; SR-BI DiI inh: 24; HIV Env fusion: 10; SR-BI uptake up: -24; N-glyco inh: -5; PglD DTNB: 3

Results for O=C(C[C@@H]1C[C@H]2c3cc(NC(=O)Cc4ccncc4)ccc3O[C@H]2[C@@H](CO)O1)NCc1ccc2c(c1)OCO2 ?
HIV Env fusion: -13[16.7 µM]; PglD DTNB: 1

Results for CC1=CC(=O)C=C(C)C1=NOS(=O)(=O)c1ccccc1 ?
Rtt109 Vps75: 8; SR-BI DiI inh: 112*; SR-BI uptake up: -112; N-glyco inh: 17; PglD DTNB: 17

Results for COc1ccc(C#Cc2cnc3c(c2)C(=O)N([C@H](C)CO)C[C@@H](C)[C@H](CN(C)C(=O)CC2CC2)O3)cc1 ?
PglD DTNB: 10

Results for CO[C@H]1CN(C)C(=O)c2ccc(NC(=O)C3CCC3)cc2OC[C@H](C)N(Cc2ccncc2)C[C@H]1C ?
PglD DTNB: -1

What do the screens show for `C[C@H](CO)N1C[C@H](C)[C@H](CN(C)C(=O)Nc2cccc3ccccc23)Oc2ccc(NC(=O)Nc3ccc(C(F)(F)F)cc3)cc2C1=O`?
HIV Env fusion: 56*[16.7 µM]; PglD DTNB: -1

How did Cc1noc(C)c1NC(=O)N[C@H]1CC[C@H](CC(=O)NCCCN(C)C)O[C@@H]1CO do in these assays?
HIV Env fusion: 7[16.7 µM]; PglD DTNB: 1

What do the screens show for `CCc1nc2c(OCc3ccc(C(F)(F)F)cc3)cccn2c1N(C)C(=O)c1ccco1`?
HIV Env fusion: 57*; N-glyco inh: -2; PglD DTNB: 11

What do the screens show for `CCOc1ccc(CCNC(=O)c2cc3sccc3n2CC)cc1OCC`?
Rtt109 Vps75: 7; SR-BI DiI inh: inconclusive; HIV Env fusion: 65*; SR-BI uptake up: -71; N-glyco inh: 2; PglD DTNB: -2

What do the screens show for `O=C(Nc1ccc(Cl)cc1)Nc1ccc(N2CCCC2)c(S(=O)(=O)Nc2ccccc2Cl)c1`?
Rtt109 Vps75: -2; SR-BI DiI inh: 102*; HIV Env fusion: 32; SR-BI uptake up: -102; N-glyco inh: -11

Results for COc1cc(Nc2c3ccccc3nc3ccccc23)cc(OC)c1OC ?
Rtt109 Vps75: 0; SR-BI DiI inh: 40; HIV Env fusion: -76; SR-BI uptake up: -40; N-glyco inh: 16; PglD DTNB: 3

How did COc1ccc2c3c(n(C)c2c1)[C@@H](CO)N(C(=O)c1ccccc1)CC31CCN(C(C)=O)CC1 do in these assays?
HIV Env fusion: 31[16.7 µM]

How did CCCOc1ccc(C(F)(F)F)cc1NC(=O)c1cc(C)on1 do in these assays?
Rtt109 Vps75: 1; SR-BI DiI inh: 72*; SR-BI uptake up: -72; N-glyco inh: -1; PglD DTNB: 4

How did CCNC(=S)N/N=C/c1cc(C)n(-c2ccc(Cl)cc2)c1C do in these assays?
Rtt109 Vps75: -10; SR-BI DiI inh: 8; HIV Env fusion: -27; SR-BI uptake up: -8; N-glyco inh: -5

How did C[C@@H]1CCCCO[C@@H](CN(C)CC2CCCCC2)[C@H](C)CN([C@@H](C)CO)C(=O)c2cc(NC(=O)Nc3ccc4c(c3)OCO4)ccc2O1 do in these assays?
HIV Env fusion: -9[16.7 µM]; PglD DTNB: 4

What do the screens show for `CC(C)n1c(-c2ccc(N(C)C)cc2)nc2ccccc21`?
Rtt109 Vps75: -24; SR-BI DiI inh: 88*; SR-BI uptake up: -88; N-glyco inh: -8; PglD DTNB: 2

How did COc1ccc(Nc2nc(-c3ccccc3O)nc3ccccc23)cc1 do in these assays?
Rtt109 Vps75: -3; SR-BI DiI inh: 52; HIV Env fusion: -7; SR-BI uptake up: -52; N-glyco inh: -7; PglD DTNB: -3

What do the screens show for `CCCNC(=O)[C@@H]1[C@@H](CO)[C@@H]2Cn3c(ccc(-c4cccnc4)c3=O)[C@@H]2N1C(=O)c1ccccc1F`?
HIV Env fusion: 4[16.7 µM]; PglD DTNB: -1

Results for O=C(Nc1cccc(NC(=O)c2ccco2)c1)c1ccc([N+](=O)[O-])cc1 ?
Rtt109 Vps75: 6; SR-BI DiI inh: 82*; HIV Env fusion: -20; SR-BI uptake up: -82; N-glyco inh: -2

What do the screens show for `O=C(C[C@@H]1C[C@@H]2c3cc(NC(=O)Nc4ccccc4)ccc3O[C@@H]2[C@H](CO)O1)NCc1cccc(F)c1`?
HIV Env fusion: 44[16.7 µM]; PglD DTNB: -2

Results for O=C1C(=Cc2ccccc2O)SC(=S)N1CCCN1CCOCC1 ?
HIV Env fusion: 85*; N-glyco inh: -1; PglD DTNB: 2

What do the screens show for `CCC(=O)N1C[C@@H](C)[C@H](OC)CN(C)C(=O)c2ccc(NC(=O)Nc3ccc(Cl)cc3)cc2OC[C@@H]1C`?
HIV Env fusion: -20[16.7 µM]; PglD DTNB: -2

What do the screens show for `COc1cc(CN2CCCC(C(=O)c3ccc4c5c(cccc35)CC4)C2)cc(OC)c1O` (centres undefined)?
SR-BI DiI inh: 44; HIV Env fusion: 56*; SR-BI uptake up: -44; N-glyco inh: -7

How did C[C@@H]1CN([C@@H](C)CO)C(=O)c2cc(-c3ccccc3F)cnc2O[C@H]1CN(C)C(=O)c1ccccn1 do in these assays?
HIV Env fusion: 3[16.7 µM]; PglD DTNB: -2

How did CC(C)c1c(C(=O)N/N=C/c2ccc(C(F)(F)F)cc2)nnn1-c1nonc1N do in these assays?
Rtt109 Vps75: 9; SR-BI DiI inh: 77*; HIV Env fusion: -4; SR-BI uptake up: -77; N-glyco inh: 5; PglD DTNB: -2

Results for Cc1cc(OCC(=O)NCC(c2cccs2)N2CCOCC2)ccc1C(C)C (centres undefined) ?
Rtt109 Vps75: 16; SR-BI DiI inh: -26; HIV Env fusion: 59*; SR-BI uptake up: 26; N-glyco inh: -3; PglD DTNB: -4

What do the screens show for `COc1cc2sc3ccc(C#Cc4ccc(N)cc4)cc3c(=O)c2cc1OC`?
Rtt109 Vps75: 6; SR-BI DiI inh: 51; HIV Env fusion: -23; SR-BI uptake up: -51; N-glyco inh: -2; PglD DTNB: 6

High-throughput results from PubChem BioAssay.
